Screening results (PubChem BioAssay)
APP transl inh: APP translation inhibition; SH-SY5Y APP 5'UTR-luciferase reporter, luminescence; inhibition, % at 2 µM; 190,000 compounds, 0.82% hits;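 active = inhibition above a set limit, derived from the sample mean plus 3 SD, cut at about 45% in these data; inconclusive = one replicate passes the limit while the other fails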
aSyn 5UTR inh: 5' untranslated region of α-synuclein, MLPCN primary screen | alpha-synuclein 5'UTR reporter, inhibitor activity | inhibition, % (tested at 7.5 µM) | 300,000 compounds, 0.82% hits; in the data active = inhibition above about 60%; inconclusive = no clear call, values can overlap the other calls;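 note: H4 neuroglioblastoma cells stably carrying SNCA 5'UTR luciferase fusion; 0% = DMSO wells and 100% = positive control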
Jurkat NFkB inh: inhibitors of the PMA/ionomycin-induced NF-kB reporter in Jurkat cells; PMA/ionomycin-induced NF-kB luciferase reporter, luminescence; AID 435003; 330,000 compounds, 0.53% hits; inhibition, % at 4 µM; in the data active = inhibition above about 50%
697 NFkB inh: inhibitors of the PMA/ionomycin-induced NF-kB reporter in 697 B cells | 330,000 compounds, 0.33% hits | inhibition, % at 4 µM | 697 B-cell NF-kB luciferase reporter, 16 h; in the data active = inhibition above about 35%
H9c2 TAG inh: reduces triacylglycerol accumulation in H9c2 cells. Nile Red lipid (TAG) fluorescence; cells loaded with 200 µM oleic acid. inhibition, % at 12.5 µM. 230,000 compounds, 0.66% hits. AID 651582;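 active = pattern-corrected inhibition of lipid staining of at least 50% with the nuclear-stain viability signal not falling by more than 50%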;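 note: 0% = DMSO wells and 100% = triacsin C control wells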
Lipid droplet: modulators of hepatic lipid droplet formation; AML12 mouse hepatocytes, oleate lipid droplets, BODIPY imaging; inhibition, % at 6.5 µM; 240,000 compounds, 0.4% hits; AID 1656;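 active = lipid droplet intensity inhibited by at least 50%, with more than 500 cells counted; inconclusive = wells with under 300 cells, treated as cytotoxic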
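Technique: fluorescence imaging, 20x objective, two fields per well / Assay system: AML12 hepatocytes (mouse) / Measure: % inhibition of lipid droplet signal / Doses: 6.5 µM single-point dosing / Incubation: overnight exposure / Reagent: 100 µM oleic acid challenge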
The depositor's hits bear a star; ? = inconclusive; / = no result shown. The list is not random: actives were taken first. Their share in the collection is about 1.9%.

SMILES	APP transl inh	aSyn 5UTR inh	Jurkat NFkB inh	697 NFkB inh	H9c2 TAG inh	Lipid droplet
COc1ccc(C(=O)Nc2ncccc2C)cc1S(=O)(=O)N1CCCc2ccccc21	/	16	-7	21	5	/
C[C@@H]1CCCCO[C@@H](CN(C)CC2CCCCC2)[C@@H](C)CN([C@H](C)CO)C(=O)c2cc(NS(=O)(=O)c3ccc(Cl)cc3)ccc2O1	/	/	/	/	45	/
Cc1cc(C)n(-c2nc(Nc3ccccc3C(F)(F)F)nc(-n3nc(C)cc3C)n2)n1	42	62*	10	0	-8	4
Cc1ccc2nc(C)c3c(c2c1)OC(C(C)(Cl)Br)C3 (stereo unspecified)	-9	10	18	-42	-11	16
N#CC(C#N)=C1C=CC=CN1/C(=C\c1ccco1)C(=O)c1ccc(-c2ccccc2)cc1	92*	/	/	/	75	-65
COc1ccc(CNC(=O)COC(=O)CCOc2ccccc2)cc1	-10	7	4	11	/	8
Cc1noc(C)c1C(=O)N(CC(C)C)c1nc2ccccc2s1	/	10	1	-26	-15	-6
CC(=O)N1/C(=C/c2ccc(N(C)C)cc2)C(=O)c2ccccc21	81*	-48	/	/	11	-22
NC(=O)c1cc(Br)cc(C2CCCCC2)c1O	/	87*	-15	-4	/	2
Cc1cc(C)c2nc(Cl)c(CN(Cc3ccco3)C(=O)Nc3ccccc3C)cc2c1	57*	15	45	-7	/	3
COc1ccc(C(C)=O)cc1Cn1c(C)c(C(=O)NC2CC2)sc1=O	/	/	/	/	5	/
N=C1C(c2nc3ccccc3s2)=C(O)CN1C1CCC(O)CC1 (stereo unspecified)	/	-3	-13	2	/	-4
COC(=O)c1ccc2c(c1)C(C)(C)C(/C=C/c1ccccc1O)=[N+]2C	-12	118*	32	-34	/	/
CCN(CC)C(=O)c1ccc2sc([C@@H]3O[C@H](CO)[C@H](O)[C@H](O)[C@H]3O)nc2c1	/	/	/	/	9	/
CCOC(=O)c1sc2nc(C)nc(NCCc3ccccn3)c2c1C	-4	21	8	-3	1	-28
Cc1cc(N/N=C/c2ccc(O)c(C)c2O)nc(-c2ccccc2O)n1	43	87*	/	/	/	25
O=C(CSc1ccc2c(c1)OCCO2)Nc1ncc(Cl)cc1Cl	46*	23	0	16	/	1
CC1O[C@@H](O[C@H](C)CC[C@@H](C)O[C@H]2OC(C)[C@@H](O)C[C@H]2O)C(O)C[C@H]1O (stereo partly specified)	/	-24	13	-14	-10	/
COc1ccc(S(=O)(=O)Nc2cccc3c2O[C@H](CN(C)C(=O)NC2CCCCC2)[C@@H](C)CN([C@H](C)CO)C3=O)cc1	/	/	-11	15	-9	/
NC(=O)NC(CC(=O)OCC(=O)NC(=O)NCc1ccco1)c1ccc(Cl)cc1 (stereo unspecified)	55*	-12	4	1	-2	/
COc1cc2ncnc(Nc3cccc(Cl)c3)c2cc1OC	/	/	/	/	/	65*
C=CCSc1nccc(-c2nn(-c3ccc(C)cc3)ccc2=O)n1	88*	61	50	-60	26	/
NCCOc1ccc(C2CCCCC2)cc1	-16	71*	-21	-5	5	-2
COc1ccc(Nc2nc(N)c(C(=O)c3ccc(F)cc3)s2)cc1	/	70*	23	-21	/	-10
Fc1cccc(-c2cncc(N3CCN(CCN4CCCC4)CC3)n2)c1	/	/	/	/	1	/
SMILES	APP transl inh	aSyn 5UTR inh	Jurkat NFkB inh	697 NFkB inh	H9c2 TAG inh	Lipid droplet
c1ccc(N=C2SCCCS2)cc1	/	/	/	/	-6	/
COCCOC(=O)c1[nH]c2c(c1C)C(=O)CC(c1cccs1)C2 (stereo unspecified)	85*	64*	/	/	44	?
Cc1ccccc1C(=O)Nc1cccc(N)c1	56*	-28	-18	13	25	10
O=C1Nc2ccc(Cl)cc2[C@@](C#CC2CC2)(C(F)(F)F)O1	/	28	-3	4	/	-2
O=C(CSc1nc2ccc(NC(=O)CSc3nnnn3Cc3ccccc3)cc2s1)Nc1ccccc1	2	-18	-7	-5	-8	-3
COc1ccc(C(=O)/C=C/C(=O)N(CC(=O)NC2CCCCC2)CC2CCCO2)c(O)c1 (stereo unspecified)	71*	73*	13	-1	4	-5
O=C(c1ccc2ccccc2c1)C1CCCN(C(=O)c2noc3c2CCCC3)C1 (stereo unspecified)	-36	8	0	-2	-39	10
CC(=O)Nc1ccc(N/C=C/C(=O)c2ccc(Cl)cc2)cc1	/	-54	-42	-71	-3	0
C#CC[N+](C)(C)CCCCCCCCCC	-4	75*	30	-7	/	-3
